MEKK2 mut-MEK5 – MEK5 binding signal on mutant MEKK2 PB1, primary screen, biochemical, multiplex bead flow cytometry, Alexa488-MEK5. AID 1530, 2009. percent response, % at 10 µM. hit rate 0.35% among 290,000. Alexa488-MEK5 binding to MEKK2 mutant; in the data active = percent response above about 24%, passing the limit was not always enough
UCH37 DUB inh – inhibitors of human UCH37 deubiquitinase, primary screen, biochemical, Ub-AMC cleavage, fluorescence | Ubiquitin carboxyl-terminal hydrolase isozyme L5 (Homo sapiens), Q9Y5K5 | purified proteasome/UCH37 | inhibition, % (test concentration not listed) | hit rate 0.33% among 330,000 | AID 588478, 2011;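 active = mean inhibition over replicate wells above about 20%, limit read from the data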;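 also: 0% = compound-free wells with enzyme and 100% = wells lacking proteasome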
Target sequence (Q9Y5K5 whole entry, looked up): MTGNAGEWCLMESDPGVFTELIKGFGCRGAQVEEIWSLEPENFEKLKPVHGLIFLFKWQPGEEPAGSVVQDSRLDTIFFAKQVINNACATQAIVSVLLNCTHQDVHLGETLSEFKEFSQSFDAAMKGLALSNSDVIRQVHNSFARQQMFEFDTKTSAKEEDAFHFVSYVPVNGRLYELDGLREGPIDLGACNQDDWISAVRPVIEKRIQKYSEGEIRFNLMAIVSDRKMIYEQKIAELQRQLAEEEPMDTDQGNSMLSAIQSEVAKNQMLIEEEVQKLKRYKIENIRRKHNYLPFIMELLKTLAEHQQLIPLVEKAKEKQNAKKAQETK
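Schedule: 30 min plus 25 min, room temperature / Material: human UCH37 within purified proteasomes / Technique: AMC fluorescence intensity at 355/460 nm / Buffer or medium: pH 7.4 Tris-HCl (50 mM) with ovalbumin, ATP-MgCl2, DTT / Controls: wells without proteasome as full block, compound-free enzyme plus substrate as uninhibited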
MEKK2 WT-MEK5 – modulators of MEK5 binding to wildtype MEKK2, primary screen, biochemical, multiplex bead flow cytometry, Alexa488-MEK5; Alexa488-MEK5 binding to MEKK2 WT; actives lie on both sides; binding response (% of control), % at 10 µM; hit rate 1.1% among 290,000; AID 1531, 2009; in the data active = binding response below about 67% or above about 130%
Rce1 inhib – yeast Rce1p protease inhibitors, primary screen, biochemical, fluorescence, cell-free homogeneous; CAAX prenyl protease 2 (Saccharomyces cerevisiae (strain ATCC 204508 / S288c)), Q03530; yeast membranes, quenched prenylated peptide cleavage fluorescence; calls only; hit rate 0.27% among 290,000;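 active = fall in fluorescence gain of 50% or more versus controls, with final raw signal at or below 3038400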;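 also: plate controls were neutral control wells for no effect and wells lacking membranes for full effect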
Target sequence (Q03530 whole entry, looked up): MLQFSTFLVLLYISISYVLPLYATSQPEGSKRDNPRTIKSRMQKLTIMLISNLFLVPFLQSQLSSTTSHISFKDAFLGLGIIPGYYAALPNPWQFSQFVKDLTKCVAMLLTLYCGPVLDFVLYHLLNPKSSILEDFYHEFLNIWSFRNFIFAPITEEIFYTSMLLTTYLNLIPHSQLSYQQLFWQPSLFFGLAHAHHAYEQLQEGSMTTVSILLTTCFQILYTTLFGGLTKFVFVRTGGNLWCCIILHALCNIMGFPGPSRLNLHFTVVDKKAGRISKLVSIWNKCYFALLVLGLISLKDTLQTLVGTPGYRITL
T cell modulator – modulators of CD8 T cell-vesicle binding, primary screen, mouse 2C CD8+ T cells, flow cytometry; 2C CD8+ T cell-vesicle binding; active compounds read low; response (vesicle binding), % at 7 µM; hit rate 0.068% among 330,000;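 active = response, share of CD8 T cells binding vesicles, and their 90th percentile fluorescence all below set limits, cut at about 80% in these data, passing the limit was not always enough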;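 also: values below 100% mean blocked vesicle binding to the CD8+ T cells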
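Also added: QL9-peptide-loaded Drosophila micro-vesicles bearing Ld, ICAM-1 and B7-1; Test system: purified 2C TCR transgenic mouse naive CD8+ T cells; Measured by: cytometric PE anti-B7-1 and Alexa647 anti-CD8 signals after 1% paraformaldehyde fixation; Timing: binding step 1.5 h, 37 °C, antibody labelling 20 min, ice.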
MEKK3 PB1 HTS – modulators of MEKK3-MEK5 PB1 binding, primary screen, biochemical, wildtype MEKK3, multiplex bead flow cytometry, Alexa488-MEK5 | hit rate 1.4% among 290,000 | bead-based flow cytometry, Alexa488-MEK5 binding to MEKK3; actives lie on both sides; 0 = blocked by unlabeled MEK5, 100 = vehicle | Mitogen-activated protein kinase kinase kinase 3 (Homo sapiens), Q99759 | binding response (% of control), % at 10 µM;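 active = binding response more than 3 SD above or below the average of its plate-row segment, actives on both sides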;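 also: Alexa488 bead fluorescence after subtracting the streptavidin-only scavenger bead signal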
The depositor's hits bear a star; i = inactive; x = no result shown; + = active, no number; [ ] = another dose, or the depositor's remark. In the library only some 2.5% were active in any assay of this set; here they are far more common.

SMILES	MEKK2 mut-MEK5	UCH37 DUB inh	MEKK2 WT-MEK5	Rce1 inhib	T cell modulator	MEKK3 PB1 HTS
O=C(NN=Cc1cccc2cccnc12)[C@H]1C[C@@H]1c1ccccc1	x	7	x	x	x	x
C=CCN1c2ccccc2[C@]23C[C@@H](C(=O)OC)N(C(=O)CC(C)C)C2=NC(C(=O)OC)=C(C(=O)OC)[C@H]13	-9	3	92	i	556	93
CCC(C)(C)n1nnnc1CN1CCC(O)(c2cccc(C(F)(F)F)c2)CC1	-3	0	105	i	307	105
CC(=NNC(N)=O)C1(C)CCCCC1	x	5	x	x	x	x
O=c1[nH]ncc(NN=Cc2ccc(O)cc2O)c1Cl	x	6	x	x	x	x
O=C(COc1ccccc1)NCC(=O)NN=Cc1ccc(O)cc1O	x	-9	x	x	x	x
O=C(Nc1ccc(N2CCOCC2)c(Cl)c1)c1cc2ccccc2o1	10	-6	93	+	173	96
COc1ccc(/C=C/C(=O)c2cc(F)ccc2OC(=O)c2ccccc2C)cc1OC	0	1	108	i	179	150*
O=C(CS(=O)CC(=O)N(c1ccccc1)C(C(=O)NC1CCCC1)c1cccs1)Nc1ccc(F)cc1 (stereo not drawn)	3	x	100	i	358	101
Cc1cc(C)n2[nH]c(=O)c(N=Nc3ccc(S(N)(=O)=O)cc3)c2n1	-8	25*	86	i	218	92
Cc1c(NC(=O)c2cnc(Cl)c(Cl)c2)c(=O)n(-c2ccccc2)n1C	-19	5	46*[inhibitor]	x	75	50*[inhibitor]
Cc1ccc(-c2nc(NCc3ccco3)c3ccccc3n2)cc1	0	3	109	i	225	91
O=S(=O)(N=C(Sc1ccccc1)c1ccccc1)c1ccc(Cl)cc1	x	5	x	x	x	x
CC(=O)N1CCC(=NNC(=O)CSc2cc(C)c(Br)cc2C)CC1	8	1	89	i	206	97
CCc1ccc(-c2ccc(C(=O)O)cc2)nc1	4	1	114	i	33*	117
CC(C)C(=O)N1CCC2(CC1)Oc1ccc(Cl)cc1C(=O)C21CC(c2cccnc2)=NO1 (stereo not drawn)	5	1	97	i	0.0*	107
CCOc1ccc(NC(C)C(=O)NN=Cc2ccc([N+](=O)[O-])cc2)cc1 (stereo not drawn)	x	7	x	x	x	x
CCO[C@@H]1OC(C(=O)N2CCN(Cc3ccccc3)CC2)=C[C@H](c2ccccc2)[C@H]1CCCO	7	4	102	+	345	104
Cc1cccc(C(=O)ON=Cc2ccc(Br)cc2)c1	x	3	x	x	x	x
CN(C(=O)c1ccc2c(c1)SC1=NS(=O)(=O)CCN12)C(c1ccccc1)c1ccccc1	-1	4	100	+	706	102
CS(=O)(=O)Cc1ccc(C(=O)N(CCc2ccccc2)Cc2ccccc2)cc1	6	0	109	+	0	107
CC[n+]1c(/C=C/C=C/N(C(C)=O)c2ccccc2)sc2cc(OC)ccc21	15	14	11*	x	291	89
O=C(NCCc1cccnc1)c1cc(COc2ccc(F)cc2F)on1	-1	4	99	i	206	102
CC(=NNC(=O)CNC(=O)c1cccnc1)c1ccc(Cl)c(Cl)c1	x	6	x	x	x	x
COc1ccc(S(=O)(=O)N2CCCCC2)cc1C(=O)N1CCCC1	0	x	104	i	0.0*	103
SMILES	MEKK2 mut-MEK5	UCH37 DUB inh	MEKK2 WT-MEK5	Rce1 inhib	T cell modulator	MEKK3 PB1 HTS
CC(=NOCC(=O)Nc1nc2ccccc2s1)c1ccccc1	x	0	x	x	x	x
O=C(/C=C/c1ccc(O)cc1)c1ccc(NC2=C(N3CCCCC3)C(=O)c3ccccc3C2=O)cc1	-12	22*	69	i	196	74
COc1ccc(OC)c(C=NNC(=O)c2c(C)nc3ccc(C)cn23)c1	x	-437	x	x	x	x
CCCCOc1ccc(C=NNC(=S)Nc2cc(C)ccc2C)cc1	x	2	x	x	x	x
CN(C)CCNc1nc2sc3c(c2c(=O)n1-c1ccccc1)CCCCC3	-18	x	106	i	i	95
Cc1ccc2nc(N(CCCN(C)C)C(=O)c3ccc(S(=O)(=O)N4CCc5ccccc5C4)cc3)sc2c1	55*	x	223*	i	439	113
Cc1[nH][nH]c(=O)c1C(c1cc2c(cc1Br)OCO2)c1c(C)[nH][nH]c1=O	36	3	23*	i	196	103
COCCCNCC(O)COc1ccccc1F (stereo not drawn)	37	1	10*	i	233	99
CCOC(=O)c1cc(C)[nH]c(=O)c1C#N	2	x	101	+	183	99
COc1ccccc1NS(=O)(=O)c1cccc(C(=O)NN=Cc2ccc(OCC(=O)O)cc2)c1	x	3	x	x	x	x
Cc1cc2nn(-c3cccc4ccccc34)nc2cc1NC(=O)c1cccs1	-4	-135	93	+	507	92
C/C(=N/NC(=O)c1cccs1)c1c(C)[nH]n(-c2nc3ccccc3s2)c1=O	-1	x	100	i	314	139*
COC(=O)c1ccc2c(=O)[nH]c(CSc3nc(-c4ccc(F)cc4)cs3)nc2c1	0	x	97	i	78*	99
CN(C)CCNc1oc(-c2ccccc2Cl)nc1S(=O)(=O)c1ccccc1	x	x	x	x	0.0*	x
CCn1c(SCC(=O)NCc2ccc3c(c2)OCO3)nnc1-c1cccs1	6	2	99	i	341	101
CCCCN(CC)CCNC(=O)c1cc2c(-c3ccccc3F)nn(C)c2s1	17	-70	126	i	193	106
NC(=S)N=Nc1c(O)n(Cc2ccc(F)cc2)c2ccccc12	13	2	97	+	101	100
Cc1ccc2cc(C=NNC(=O)c3ccc(F)cc3)c(Cl)nc2c1	x	3	x	x	x	x
COc1cccc(C2CC(c3cccs3)=NN2C(=O)CSc2nc3c(cnn3-c3ccc(F)cc3)c(=O)[nH]2)c1OC (stereo not drawn)	4	-33	88	+	815	104
COc1ccc(C=NNC(=O)C(C)N(c2ccc(OC)cc2)S(C)(=O)=O)cc1 (stereo not drawn)	x	5	x	x	x	x
CN(C)c1ccc(-c2sc(Nc3ccccc3)n[n+]2-c2ccc(F)cc2)cc1	14	1	105	i	407	101
NS(=O)(=O)c1ccc(N=Nc2c(=O)[nH]n3c(=O)c4c([nH]c23)CCCC4)cc1	-4	21*	95	i	189	105
C=C(C)COc1ccc(-c2n[nH]c(C)c2Oc2ccccc2OC)c(O)c1	16	35*	109	i	379	104
CCOc1ccc(S(=O)(=O)N2CCC(C(=O)OC(C)C(=O)NC3CCCCC3C)CC2)cc1 (stereo not drawn)	x	2	x	x	0.0*	x
COc1ccc(C(=O)N2CCN(c3ccc(NC(=O)Cc4ccccc4)cc3)CC2)cc1	2	x	101	i	0.0*	99

Screens as filed in PubChem BioAssay.
